# Source: PubChem BioAssay (Johns Hopkins Ion Channel Center)
# The list is not random: actives were taken first. Their share in the collection is about 3.1%.
# KCNQ1 block – inhibitors of human KCNQ1 channel, primary screen, cell-based, thallium flux, high-throughput; Potassium voltage-gated channel subfamily KQT member 1 (Homo sapiens), P51787; CHO-K1 KCNQ1, FluxOR thallium flux fluorescence; stronger effect = higher value; B-score at 10 µM; 310,000 compounds, 1.3% hits;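 active = compounds whose thallium flux B-score, printed positive for inhibition, exceeds three library SD while starting fluorescence stays within three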;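 note: channel opened by potassium depolarization with thallium stimulus after 20 min compound exposure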
# KCNQ1 act – potentiators or activators of KCNQ1 channel, primary screen, cell-based, thallium flux, high-throughput. Potassium voltage-gated channel subfamily KQT member 1 (Homo sapiens), P51787. CHO-K1 KCNQ1, thallium flux FluxOR fluorescence; stronger effect = higher value. B-score at 10 µM. 310,000 compounds, 0.35% hits;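 active = fluorescence ratio B-score, a plate-corrected score, at least three library SD, with initial intensity B-score within 5 SD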
#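 Assay system: CHO-K1 cells stably expressing KCNQ1. Medium: assay buffer for compound exposure, DMSO matched across wells. Timing: 37 °C overnight plating, 90-min dark dye load, 20-min compound pretreatment. Signal: kinetic FluxOR fluorescence, 10 s baseline plus 110 s post-stimulus.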
# KCNK3 block – human KCNK3 channel inhibitors, primary screen, CHO cells, FluxOR thallium flux, B-score. B-score at 10 µM. Potassium channel subfamily K member 3 (Homo sapiens), O14649. 340,000 compounds, 0.84% hits. FluxOR fluorescence; stronger effect = lower value. AID 602410, 2012;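 active = B-score under library mean minus 4 SD, starting fluorescence ratio at most library mean plus 5 SD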;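 note: more negative B-score means stronger inhibition of thallium flux through KCNK3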
# KCNK9 inh – KCNK9 potassium channel inhibitors, primary screen, HEK293 cells, thallium flux | Potassium channel subfamily K member 9 (Homo sapiens), Q9NPC2 | FluxOR thallium flux fluorescence; stronger effect = lower value | B-score at 10 µM | 310,000 compounds, 1.2% hits | AID 488922, 2010;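 active = ratio B-score over 3 SD below the library mean, with starting fluorescence within 5 SD of its mean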;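 note: negative B-score means less thallium flux so channel inhibition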
# hERG rescue – hERG rescue from dofetilide block, primary screen, cell-based, CHO-hERG, FluxOR thallium flux, dofetilide IC70; 310,000 compounds, 0.51% hits; AID 1511, 2009; Voltage-gated inwardly rectifying potassium channel KCNH2 (Homo sapiens), Q12809; dofetilide IC70 present; activation (rescue from dofetilide block), less the hit threshold, % at 10 µM;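 active = activation above the mean of controls blocked by dofetilide plus 5 SD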;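 note: thallium influx through hERG after potassium depolarization seen as dye fluorescence rise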
# KCNQ1 inh valid – KCNQ1 potassium channel inhibitors, confirmation, cell-based, Tl flux, duplicate | inhibition, % at 10 µM | KCNQ1 cell line, FluxOR thallium flux fluorescence | shares compounds with KCNQ1 block | 1,600 compounds, 93% hits | AID 588353, 2011;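 active = primary screen active, with duplicate mean exceeding buffer control mean plus 3 SD of buffer wells, cut at about 28% in these data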;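 note: 0% = buffer control ratio and 100% = XE991 inhibitor control ratio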
# CHO KCNQ1 ctr – thallium flux effects in parental CHO cells, counter-screen for KCNQ1 inhibitor project, cell-based, Tl flux; shares compounds with KCNQ1 block; parental CHO-K1, FluxOR thallium flux fluorescence ratio; stronger effect = lower value; zero means no signal rise above baseline; fluorescence ratio (Tl flux) at 10 µM; 1,600 compounds, 21% hits; AID 588366, 2011;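 active = mean of duplicate thallium-flux fluorescence ratios in parental host cells more than 5 SD below the buffer control mean, cut at about 0.38 in these data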;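 note: ratio is peak minus minimum fluorescence divided by baseline fluorescence; actives read low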
# KCNQ1 ephys val – KCNQ1 channel inhibitors, confirmation, orthogonal assay, cell-based, automated electrophysiology; AID 624120, 2012; calls only at 10 µM; KCNQ1-CHO cells, automated patch clamp current; 490 compounds, 20% hits; shares compounds with KCNQ1 block;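 active = KCNQ1 current drop exceeding 3 SD of negative control wells, seen in both duplicate runs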;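 note: steady state current during a 2 s step from -80 to +40 mV; negative values mean current inhibition and positive values mean potentiation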
# KCNQ2 inh – KCNQ2 channel inhibition, selectivity assay for KCNQ1 inhibitor project, cell-based; shares compounds with KCNQ1 block; KCNQ2 cells, FluxOR thallium flux fluorescence; inhibition, % at 10 µM; 1,600 compounds, 71% hits; AID 651746, 2012;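 active = mean percent inhibition of the KCNQ2 thallium signal more than 5 SD above the buffer-only control wells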;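 note: KCNQ2 expressed in CHO cells; 0% = buffer control wells and 100% = XE-991 inhibitor control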
# Target sequence (O88943 whole entry, looked up): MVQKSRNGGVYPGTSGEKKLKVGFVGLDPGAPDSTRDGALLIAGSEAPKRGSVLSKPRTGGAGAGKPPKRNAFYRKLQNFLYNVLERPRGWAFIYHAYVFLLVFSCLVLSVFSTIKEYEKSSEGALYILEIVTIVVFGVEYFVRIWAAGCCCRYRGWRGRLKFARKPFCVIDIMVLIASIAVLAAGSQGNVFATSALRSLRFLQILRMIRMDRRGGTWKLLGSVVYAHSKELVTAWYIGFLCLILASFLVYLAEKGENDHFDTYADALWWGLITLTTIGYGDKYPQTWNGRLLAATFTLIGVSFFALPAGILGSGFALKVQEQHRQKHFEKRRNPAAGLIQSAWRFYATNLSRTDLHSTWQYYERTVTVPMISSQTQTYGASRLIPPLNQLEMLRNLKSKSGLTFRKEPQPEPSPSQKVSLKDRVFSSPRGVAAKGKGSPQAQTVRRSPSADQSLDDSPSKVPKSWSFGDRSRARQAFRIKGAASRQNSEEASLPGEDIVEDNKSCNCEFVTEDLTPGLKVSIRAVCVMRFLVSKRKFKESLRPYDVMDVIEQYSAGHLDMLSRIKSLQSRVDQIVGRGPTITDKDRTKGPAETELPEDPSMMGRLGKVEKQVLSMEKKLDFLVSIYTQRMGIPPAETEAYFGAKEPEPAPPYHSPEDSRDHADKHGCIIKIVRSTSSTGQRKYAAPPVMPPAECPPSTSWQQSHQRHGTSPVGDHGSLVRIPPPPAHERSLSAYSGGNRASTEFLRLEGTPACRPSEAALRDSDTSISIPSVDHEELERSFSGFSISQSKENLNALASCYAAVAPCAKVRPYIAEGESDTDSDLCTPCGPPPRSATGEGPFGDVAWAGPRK
# KCNQ1-KCNE1 inh – KCNQ1/KCNE1 channel inhibition, selectivity assay for KCNQ1 inhibitor project, CHO-K1 cells, thallium flux, FluxOR; shares compounds with KCNQ1 block; FluxOR thallium flux fluorescence; inhibition, % at 10 µM; 1,600 compounds, 77% hits;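 active = mean percent inhibition of duplicate wells above the buffer-only control mean plus 3 SD of those controls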;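 note: 0% = buffer only wells and 100% = XE-991 inhibitor control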
# * hit, by the source's call; i = inactive; x = no result shown; + = active, no number.
SMILES,KCNQ1 block,KCNQ1 act,KCNK3 block,KCNK9 inh,hERG rescue,KCNQ1 inh valid,CHO KCNQ1 ctr,KCNQ2 inh,KCNQ1-KCNE1 inh,others
COc1ccc(OCC(=O)Nc2ccc(N3CCOCC3)c(Cl)c2)cc1,i,i,i,i,-4,x,x,x,x,
O=c1c2ccccc2n(Cc2cccc(F)c2)c(=O)n1C1CCCC1,9*,i,-12*,-7.7*,-5,95*,0.39,92%*,84%*,KCNQ1 ephys val=i
CCOC(=O)c1c(NC(=O)CSc2nnc(C)c(=O)[nH]2)sc2c1CCCC2,i,i,i,i,-8,x,x,x,x,
CCn1c(-c2cc(-c3cccc(OC)c3)nc3ccccc23)n[nH]c1=S,6*,i,i,i,-12,80*,0.47,i,95%*,
Oc1ccc(-c2nc3ccccc3nc2-c2ccccc2)cc1,7*,i,i,i,-13,84*,0.38*,71%*,110%*,
COc1ccc(Cl)cc1NC(=O)COC(=O)C1CC(=O)N(Cc2ccccc2)C1 (configuration not stated),x,x,i,x,x,x,x,x,x,
CCOc1ccccc1N1CCN(Cc2ccc(OC)c(OC)c2OC)CC1,i,i,i,i,-10,x,x,x,x,
Cc1ccc(NCC(=O)Nc2ccc(Br)cc2)cc1C,i,i,i,i,-5,x,x,x,x,
CC(C)(C)NC(=O)COC(=O)c1ccccc1Nc1ccc(SC(F)F)cc1,6*,i,i,i,-9,119*,0.37*,109%*,158%*,
COc1ccc(-n2cc(-c3ccccc3)nc2SC)cc1,6*,i,i,i,-15,94*,0.42,86%*,130%*,KCNQ1 ephys val=i
COc1ccc(-c2nc(NC(=O)c3cc(C(C)(C)C)nn3C)sc2C)cc1,16*,i,i,i,-13,128*,0.41,89%*,126%*,KCNQ1 ephys val=i
CCn1ncc([C@@H]2C[C@H]3CN(Cc4cccc(Cl)c4)C(=O)[C@]34CCCN24)c1C,i,i,i,i,-12,x,x,x,x,
O=S(=O)(c1ccccc1)N1c2cc(Cl)ccc2Oc2nc3ccccc3nc21,8*,i,i,i,-8,109*,0.36*,100%*,146%*,
COc1ccc(OC)c(C2c3[nH]c4ccccc4c3C[C@H]3C(=O)N(CCCOC(C)C)CC(=O)N23)c1 (some centres not stated),i,i,i,i,-12,x,x,x,x,
Cc1cc(Cl)ccc1OC(C)C(=O)Nc1ccc(C(=O)Nc2ccccc2C(=O)O)cc1 (configuration not stated),9*,i,i,i,-34,94*,0.45,i,80%*,KCNQ1 ephys val=i
COc1ccc(CC2(CO)CCN(CC3=Cc4cc(Cl)ccc4OC3)CC2)cc1,9*,i,i,i,-25,113*,0.5,102%*,i,KCNQ1 ephys val=i
CCOC(=O)C1(CC2CC2)CCN(Cc2cnc(-c3ccccc3C)nc2)CC1,7*,i,i,i,-2,0,0.45,78%*,i,
FC(F)(F)c1ccc(NC(=S)NC2CCCCC2)cc1,7*,i,i,i,-10,65*,0.52,59%*,37%*,
COCCOc1ccc(C(F)(F)F)cc1NC(=O)c1ccccc1,i,i,i,i,-14,x,x,x,x,
NC(=O)COC(=O)c1c2c(nc3ccccc13)CCCCC2,i,i,i,i,-4,x,x,x,x,
Cn1c(CNC(=O)c2ccc3c(c2)OCO3)nnc1SCC(=O)Nc1ccc(F)cc1F,i,i,i,i,-7,x,x,x,x,
CN(c1ccccc1)S(=O)(=O)c1ccc(C(=O)OCC(=O)NCc2cccs2)cc1,6*,i,i,i,-12,38*,0.47,69%*,i,
CCOc1ccc(N(C)c2ccc(/C=C3/SC(=S)NC3=O)cc2)cc1,i,i,i,i,-4,x,x,x,x,
CCc1c(C2(O)CCCCC2)[nH]c2c(C(=O)OC)cc(Cl)cc12,6*,i,i,i,-7,126*,0.38*,120%*,123%*,
O=[N+]([O-])c1ccc2nc(SCc3ccccc3Cl)sc2c1,15*,i,i,i,-20,106*,0.42,117%*,116%*,KCNQ1 ephys val=i
SMILES,KCNQ1 block,KCNQ1 act,KCNK3 block,KCNK9 inh,hERG rescue,KCNQ1 inh valid,CHO KCNQ1 ctr,KCNQ2 inh,KCNQ1-KCNE1 inh,others
Cc1[nH]n(-c2ccccc2)c(=O)c1C(c1ccccc1[N+](=O)[O-])C(C#N)C#N (configuration not stated),i,i,i,i,-9,x,x,x,x,
CCCN(CCC)C(=O)Cn1c(=O)c2sccc2n2c(=S)sc(-c3ccccc3)c12,i,i,i,i,-11,x,x,x,x,
COc1ccc(-n2c(C)cc(C(=O)COC(=O)Cn3cnc4ccccc43)c2C)cc1,9*,i,i,i,-7,97*,0.41,85%*,110%*,KCNQ1 ephys val=i
CCCCC(=O)Nc1ccc(C(N)=O)cc1,i,i,i,i,-6,x,x,x,x,
Cc1ccc(S(=O)(=O)NC(C)C(c2cccs2)N2CCN(c3ccccc3)CC2)cc1 (configuration not stated),7*,i,i,i,-5,68*,0.45,89%*,92%*,
O=S(=O)(c1ccc2c(c1)CCN2)N1CCCC1,x,x,i,x,x,x,x,x,x,
Cc1ccc(NC(=O)Nc2nnc(-c3ccncc3)s2)cc1C,11*,i,i,i,-8,105*,0.5,i,57%*,KCNQ1 ephys val=i
